Laboratory results reported in ChEMBL document CHEMBL2046305, “Discovery of selective menaquinone biosynthesis inhibitors against Mycobacterium tuberculosis” (J Med Chem, 2012).
Values after ≈ are worked out from the molar mass of the structure shown. Active and inactive are the calls of the source. No cut-off for these calls is given here.

Legend:
Staphylococcus aureus [1] = assay: Bactericidal activity against Staphylococcus aureus; format: functional
Escherichia coli [2] = assay: Growth inhibition of Escherichia coli Seattle ATCC 25922 at 5 to 10 ug/ml by microplate alamar blue assay in presence of 50 uM VK2; format: functional, organism-based
Method in brief: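 E. coli grown with inhibitor under anaerobic conditions; rescue tested by supplementing with menaquinone (VK2, 50 μM).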

[3] = test system: Mycobacterium tuberculosis; assay: Bactericidal activity against Mycobacterium tuberculosis; format: functional
Staphylococcus aureus [4] = assay: Antibacterial activity against Staphylococcus aureus Seattle 1945 ATCC 25923 by agar plate diffusion method; format: functional
Escherichia coli [5] = assay: Growth inhibition of Escherichia coli Seattle ATCC 25922 at 5 to 10 ug/ml by microplate alamar blue assay; format: functional, organism-based
[6] = test system: Mycobacterium tuberculosis; assay: Inhibition of Mycobacterium tuberculosis MenA using [3H]farnesyl and DHNA as substrate at 100 uM after 2 hrs
Method in brief: (§1)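 Membrane fraction from mid-log cultures in 7H9/OADC, washed in saline, sonicated in MOPS pH 8/sucrose/MgCl2/2-mercaptoethanol buffer, spun 15,000 g then 200,000 g; the fraction was the enzyme source. DHNA (500 μM stock), MgCl2, 0.1% CHAPS, Tris pH 8, farnesyl diphosphate (200 μM stock) and inhibitor, 2 h at 37 °C. Quenched with 0.1 M AcOH/MeOH, extracted with hexanes, DMMK measured.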

[7] = test system: Mycobacterium tuberculosis; assay: Antibacterial activity against non-replicating Mycobacterium tuberculosis H37Rv ATCC 27294 by low oxygen recovery assay; format: functional
Staphylococcus aureus [8] = assay: Inhibition of Staphylococcus aureus MenA using [3H]farnesyl and DHNA as substrate at 100 uM after 2 hrs; method in brief: as §1
[9] = Inhibition of Mycobacterium tuberculosis MenA using [3H]farnesyl and DHNA as substrate after 2 hrs; method in brief: as §1
[10] = test system: Mycobacterium tuberculosis; assay: Antibacterial activity against Mycobacterium tuberculosis H37Rv ATCC 27294 by microplate alamar blue assay; format: functional
Method in brief: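 Colorimetric microplate assay run under aerobic conditions; growth scored by the colour change of resazurin. Compounds showing at least 90% inhibition in a preliminary screen were retested at lower concentrations to give the MIC.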

[11] = test system: Mycolicibacterium smegmatis; assay: Antibacterial activity against Mycobacterium smegmatis by microplate alamar blue assay; format: functional
Escherichia coli [12] = assay: Antibacterial activity against Escherichia coli Seattle ATCC 25922 at 12.5 ug/ml by oxygen consumption assay; format: functional, organism-based
HepG2 = assay: Cytotoxicity against human HepG2 cells after 72 hrs by MTT assay; format: cell-based; conditions: HepG2, 72 h
Method in brief: (§2)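 Cell viability after 72 h exposure, tested at 10 times the H37Rv MIC; read-out was cellular conversion of MTT into formazan.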

Vero = assay: Cytotoxicity against african green monkey Vero cells after 72 hrs by MTT assay; format: cell-based; conditions: Chlorocebus sabaeus; method in brief: as §2
[13] = test system: Mycobacterium intracellulare; assay: Antibacterial activity against Mycobacterium intracellulare ATCC 15984 by microplate alamar blue assay; format: functional
[14] = test system: Mycobacterium tuberculosis; assay: Ratio of MIC for rifampicin to compound MIC for non-replicating Mycobacterium tuberculosis H37Rv ATCC 27294 by low oxygen recovery assay; format: functional
[15] = Selectivity ratio of IC50 for african green monkey Vero cells to IC50 for Mycobacterium tuberculosis […]; format: ADME, cell-based; conditions: read-out: Ratio IC50
[16] = Selectivity ratio of IC50 for human HepG2 cells to IC50 for Mycobacterium tuberculosis […]; format: ADME, cell-based; conditions: read-out: Ratio IC50

SMILES | MIC (Staphylococcus aureus [1]) | growth inhibition (GI) (Escherichia coli [2]) | MIC [3] | MIC (Staphylococcus aureus [4]) | growth inhibition (GI) (Escherichia coli [5]) | inhibition [6] | MIC [7] | inhibition (Staphylococcus aureus [8]) | IC50 [9] | MIC [10] | MIC [11] | Activity (Escherichia coli [12]) | IC50 (HepG2) | IC50 (Vero) | MIC [13] | Ratio [14] | selectivity ratio [15] | selectivity ratio [16]
CCCCCCCC(O)c1cccc(CN2CCC(COc3cccc(C(=O)c4ccc(Cl)cc4)c3)CC2)c1 (racemic) | > 50 µg/mL | inactive | 8 µg/mL (≈ 14.6 µM) | > 60 µg/mL | Active | Active | 1.88 µg/mL (≈ 3.43 µM) | inactive | 15 µM | 12.5 µg/mL (≈ 22.8 µM) | – | – | – | – | – | – | – | –
COc1ccc(CCNC(CO)c2cccc(COc3cccc(C(=O)c4ccc(Cl)cc4)c3)c2)cc1 (racemic) | > 50 µg/mL | inactive | 8 µg/mL (≈ 15.5 µM) | > 60 µg/mL | Active | Active | 3 µg/mL (≈ 5.81 µM) | inactive | 15 µM | 12.5 µg/mL (≈ 24.2 µM) | – | – | – | – | – | – | – | –
CCCCCC[C@H](CN1CCC(COc2cccc(C(=O)c3ccc(Cl)cc3)c2)CC1)OC(N)=O | – | inactive | – | > 60 µg/mL | Active | Active | 0.85 µg/mL (≈ 1.7 µM) | inactive | 1.5 µM | 2.31 µg/mL (≈ 4.61 µM) | 6.5 µg/mL (≈ 13 µM) | Active | 7.5 µg/mL (≈ 15 µM) | 7.5 µg/mL (≈ 15 µM) | 6.5 µg/mL (≈ 13 µM) | 1.7 | – | –
CCCCCCCC(O)c1cccc(CN2CCC(COc3ccc(C(=O)c4ccc(Cl)cc4)c(Cl)c3)CC2)c1 (racemic) | > 50 µg/mL | inactive | 8 µg/mL (≈ 13.7 µM) | > 60 µg/mL | Active | Active | 1.88 µg/mL (≈ 3.23 µM) | inactive | 20 µM | 12.5 µg/mL (≈ 21.5 µM) | – | – | – | – | – | – | – | –
CC(C)=CC(O)C/C(C)=C/CC/C(C)=C/Cc1c(C)n(O)c2ccccc2c1=O (stereo unspecified) [AURACHIN RE] | 3.1 µg/mL (≈ 7.84 µM) | – | 25 µg/mL (≈ 63.2 µM) | – | – | – | – | – | – | – | – | – | – | – | – | – | – | –
C=CCN(C)CCCCCCCCOc1ccc(C(=O)c2ccc(Cl)cc2)c(Cl)c1 | 15.5 µg/mL (≈ 34.6 µM) | – | 0.5 µg/mL (≈ 1.11 µM) | – | – | – | – | – | – | – | – | – | – | – | – | – | – | –
CCCCC(O)CN1CCC(COc2ccc(C(=O)c3ccc(Cl)cc3)c(Cl)c2)CC1 (racemic) | > 50 µg/mL | inactive | 0.5 µg/mL (≈ 1.08 µM) | > 60 µg/mL | Active | Active | 2.82 µg/mL (≈ 6.07 µM) | inactive | 15 µM | 6.25 µg/mL (≈ 13.5 µM) | – | – | – | – | – | – | – | –
CCCCC(O)CN1CCC(COc2cccc(C(=O)c3ccc(Cl)cc3)c2)CC1 (racemic) | > 50 µg/mL | inactive | 8 µg/mL (≈ 18.6 µM) | > 60 µg/mL | Active | Active | 5.2 µg/mL (≈ 12.1 µM) | inactive | 15 µM | 12.5 µg/mL (≈ 29.1 µM) | – | – | – | – | – | – | – | –
CCCCCC[C@@H](CN1CCC(COc2ccc(C(=O)c3ccc(Cl)cc3)c(Cl)c2)CC1)OC(N)=O | – | inactive | – | > 60 µg/mL | Active | Active | 1.45 µg/mL (≈ 2.71 µM) | inactive | 1.5 µM | 1.5 µg/mL (≈ 2.8 µM) | – | Active | – | – | – | – | – | –
O=C(c1ccc(Cl)cc1)c1ccc(OCc2cccc(CN3CCC(N4CCCCC4)CC3)c2)cc1Cl | 15.5 µg/mL (≈ 28.8 µM) | – | 8 µg/mL (≈ 14.9 µM) | – | – | – | – | – | – | – | – | – | – | – | – | – | – | –
O=C(c1ccc(Cl)cc1)c1ccc(OC/C=C/COCCCNCCc2ccc(F)cc2)cc1Cl | 0.5 µg/mL (≈ 0.968 µM) | – | 8 µg/mL (≈ 15.5 µM) | – | – | – | – | – | – | – | – | – | – | – | – | – | – | –
COc1ccc(CCNCCCOCCCCOc2ccc(C(=O)c3ccc(Cl)cc3)c(Cl)c2)cc1 | 0.5 µg/mL (≈ 0.943 µM) | – | 15.5 µg/mL (≈ 29.2 µM) | – | – | – | – | – | – | – | – | – | – | – | – | – | – | –
CCCCCCC[C@@H](OC(N)=O)c1cccc(CN2CCC(COc3ccc(C(=O)c4ccc(Cl)cc4)c(Cl)c3)CC2)c1 | – | inactive | – | > 60 µg/mL | Active | Active | 4.93 µg/mL (≈ 7.88 µM) | inactive | 20 µM | 12.5 µg/mL (≈ 20 µM) | – | – | – | – | – | – | – | –
CCCCCCC[C@H](O)c1cccc(CN2CCC(COc3ccc(/C(=N\OC)c4ccc(Cl)cc4)c(Cl)c3)CC2)c1 | – | inactive | – | > 60 µg/mL | Active | Active | 5.54 µg/mL (≈ 9.06 µM) | inactive | 20 µM | 12.5 µg/mL (≈ 20.4 µM) | – | – | – | – | – | – | – | –
CCCCCC[C@H](CN1CCC(COc2cccc(/C(=N\OC)c3ccc(Cl)cc3)c2)CC1)OC(N)=O | – | inactive | – | > 60 µg/mL | Active | Active | 0.85 µg/mL (≈ 1.6 µM) | inactive | 1.2 µM | 2.31 µg/mL (≈ 4.36 µM) | 6.5 µg/mL (≈ 12.3 µM) | – | 25 µg/mL (≈ 47.2 µM) | 25 µg/mL (≈ 47.2 µM) | 6.5 µg/mL (≈ 12.3 µM) | – | > 10 | > 10
CCCCCC[C@H](O)CN1CCC(COc2ccc(C(=O)c3ccc(Cl)cc3)c(Cl)c2)CC1 | – | inactive | – | > 60 µg/mL | Active | Active | 1.43 µg/mL (≈ 2.9 µM) | inactive | 3.5 µM | 1.5 µg/mL (≈ 3.05 µM) | – | – | – | – | – | – | – | –
